Calls of active or inactive are those of the source. The rule behind the calls is not given here.
Key:
[1] = Selectivity index, ratio of CC50 for human MT4 cells to EC50 for HIV1 3B; format: toxicity, cell-based; details: read-out: Ratio CC50/EC50
How it was run: (§1)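 Compounds added at start in serial 5-fold dilutions, triplicate wells, to mock- and virus-infected cells (100-300 CCID50 per well). After 5 days, viability by MTT reduction (OD540). Mean ± SD, at least two experiments.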

[2] = system: Human immunodeficiency virus 1; test: Antiviral activity against HIV1 3B infected in human MT4 cells assessed as protection against virus-induced cytopathic effect after 5 days by MTT assay; format: functional, organism-based; details: Human immunodeficiency virus 1, 3B, MT4, 120 h
How it was run: (§2)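 MT-4 cells in RPMI 1640 with 10% heat-inactivated FCS, resuspended at 6 x 10^5 cells/ml. Compounds added at start in serial 5-fold dilutions, triplicate wells, to mock- and virus-infected cells (100-300 CCID50 per well). After 5 days, viability by MTT reduction (OD540). […] Mean ± SD, at least two experiments.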

[3] = Selectivity index, ratio of CC50 for human MT4 cells to EC50 for AZT-resistant HIV1 ADP/141 harboring reverse transcriptase D67N/K70R/T215F/K219Q mutant; format: toxicity, cell-based; details: read-out: Ratio CC50/EC50
How it was run: (§3)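 Uninfected and infected MT-4 cells were run in parallel in triplicate over serial 5-fold compound dilutions for 5 days, and viability was read by MTT at OD540. […] SI = CC50/EC50, from means of at least two experiments.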

[4] = system: Human immunodeficiency virus 1; test: Antiviral activity against NNRTI-resistant HIV1 RES056 harboring reverse transcriptase K103N/181C double mutant infected in human MT4 cells; format: functional, organism-based; details: Human immunodeficiency virus 1, RES056, MT4
How it was run: (§4)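 MT-4 cells in RPMI 1640 with 10% heat-inactivated FCS were infected at the start of the experiment, with compound added across serial 5-fold dilutions in triplicate wells. Cells were seeded at 6 x 10^5 cells/ml. After 5 days, protection against virus-induced cytopathic effect was read by MTT reduction at OD540. […] Values are means ± SD of at least two experiments.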

[5] = system: Human immunodeficiency virus 1; test: Antiviral activity against HIV1 3B persistently infected in HUT78 cells assessed as reduction of p24 production after 43 hrs by ELISA; format: functional, organism-based; details: Human immunodeficiency virus 1, 3B, HuT78, 43 h
How it was run: (§5)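 Chronically HIV-1 IIIB-infected HuT-78 cells washed four times in PBS to remove free virions and seeded at 2 × 10^5 cells/well with 7 serial 5-fold compound dilutions for 43 h at 37°C. Supernatant p24 measured by ELISA. Cytotoxicity was run in parallel by MTT plus microscopy. SI = CC50/EC50. Mean ± SD, ≥2 experiments.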

[6] = Selectivity index, ratio of CC50 for human MT4 cells to EC50 for HIV-2 ROD; format: toxicity, cell-based; details: read-out: Ratio CC50/EC50; how it was run: as §1
[7] = system: Human immunodeficiency virus 1; test: Antiviral activity against HIV1 3B infected in human MT4 cells assessed as inhibition of viral replication by measuring p24 Ag production at 2 ug/ml measured at 31 hrs post infection by ELISA; format: functional, organism-based
How it was run: (§6)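 MT-4 cells infected with HIV-1 IIIB at m.o.i. 0.5, 1 h adsorption, then seeded at 45,000 cells/well at 37°C. Compound added at times from 0 to 25 h post-infection. Read-out was p24 in supernatant by ELISA at 31 h post-infection.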

[8] = Selectivity index, ratio of CC50 for human MT4 cells to EC50 for NNRTI-resistant HIV1 RES056 harboring reverse transcriptase K103N/181C double mutant; format: toxicity, cell-based; details: read-out: Ratio CC50/EC50; how it was run: as §3
[9] = system: Human immunodeficiency virus 1; test: Antiviral activity against ritonavir-resistant HIV1 B12 harboring […] L10I/I15V/I54V/L63P/V82A/I85V mutant infected in human MT4 cells; format: functional, organism-based; details: Human immunodeficiency virus 1, B12, MT4; how it was run: as §4
[10] = Antiviral activity against nevirapine-resistant SIV mac251 infected in human MT4 cells; format: functional, cell-based; details: Simian immunodeficiency virus; how it was run: as §4
[11] = system: Human immunodeficiency virus 1; test: Antiviral activity against AZT-resistant HIV1 ADP/141 harboring reverse transcriptase D67N/K70R/T215F/K219Q mutant infected in human MT4 cells; format: functional, organism-based; details: Human immunodeficiency virus 1, ADP/141, MT4; how it was run: as §4
[12] = Selectivity index, ratio of CC50 for human HUT78 cells to EC50 for HIV1 3B; format: toxicity, cell-based; details: read-out: Ratio CC50/EC50; how it was run: as §5
[13] = Cytotoxicity against human HUT78 cells assessed as reduction in cell viability after 5 days by MTT assay; format: cell-based
[14] = system: Human immunodeficiency virus 2; test: Antiviral activity against HIV2 ROD infected in human MT4 cells assessed as protection against virus-induced cytopathic effect after 5 days by MTT assay; format: functional, organism-based; details: Human immunodeficiency virus 2, ISOLATE ROD, MT4, 120 h; how it was run: as §2
[15] = Selectivity index, ratio of CC50 for human MT4 cells to EC50 for ritonavir-resistant HIV1 3B/RIT; format: toxicity, cell-based; details: read-out: Ratio CC50/EC50; how it was run: as §3
[16] = Selectivity index, ratio of CC50 for human MT4 cells to EC50 for ritonavir-resistant HIV1 B12 harboring […] L10I/I15V/I54V/L63P/V82A/I85V mutant; format: toxicity, cell-based; details: read-out: Ratio CC50/EC50; how it was run: as §3
[17] = system: Human immunodeficiency virus 1; test: Antiviral activity against HIV1 3B infected in human MT4 cells assessed as inhibition of viral replication by measuring p24 Ag production at 90 ug/ml measured at 31 hrs post infection by ELISA; format: functional, organism-based; how it was run: as §6
[18] = system: Human immunodeficiency virus 1; test: Antiviral activity against ritonavir-resistant HIV1 3B/RIT infected in human MT4 cells; format: functional, organism-based; details: Human immunodeficiency virus 1, 3B/RIT; how it was run: as §4
[19] = system: Human immunodeficiency virus 1; test: Antiviral activity against NRTI/NNRTI-resistant HIV1 L6 harboring reverse transcriptase V75I/F77L/K103N/F116Y/Q151M/M184V mutant infected in human MT4 cells; format: functional, organism-based; details: Human immunodeficiency virus 1, L6, MT4; how it was run: as §4
HuT78 = test: Inhibition of NCp7 of HIV1 3B persistently infected in HUT78 cells assessed as accumulation of unprocessed Gag polyprotein after 43 hrs by Western blot analysis; format: cell-based; details: Human immunodeficiency virus 1
How it was run: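 Washed HuT-78(IIIB) cells (2x10^5 in 1 ml) treated with compound for 43 h at 37°C. Virions pelleted from clarified supernatant (36,670 g, 2 h, 4°C), lysed, run on SDS-PAGE and transferred to PVDF. Blot probed with mouse anti-p24 (1:5000), then HRP anti-mouse (1:2500), with chemiluminescent detection.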

[20] = Cytotoxicity against human MT4 cells assessed as cell viability after 5 days by MTT assay; format: cell-based; how it was run: as §1
[21] = Selectivity index, ratio of CC50 for human MT4 cells to EC50 for NRTI/NNRTI-resistant HIV1 L6 harboring reverse transcriptase V75I/F77L/K103N/F116Y/Q151M/M184V mutant; format: toxicity, cell-based; details: read-out: Ratio CC50/EC50; how it was run: as §3
[22] = Selectivity index, ratio of CC50 for human MT4 cells to EC50 for nevirapine-resitant SIV Mac251
[23] = Selectivity index, ratio of CC50 for human CEM cells to EC50 for HIV1 3B; format: toxicity, cell-based, CCRF-CEM
[24] = Cytotoxicity against human CEM cells by XTT assay; format: cell-based, CCRF-CEM
[25] = system: Human immunodeficiency virus 1; test: Antiviral activity against HIV1 3B infected in human CEM cells assessed as protection against virus-induced cytopathic effect by XTT assay; format: functional, organism-based; details: Human immunodeficiency virus 1, 3B, CCRF-CEM
[26] = system: Human immunodeficiency virus 1; test: Virucidal activity against HIV1 3B infected in MT4 cells assessed as reduction of virus infectivity at 125 ug/ml after 1 hr by MTT assay
[27] = system: Human immunodeficiency virus 1; test: Virucidal activity against HIV1 3B infected in human MT4 cells assessed as reduction of virus infectivity at 125 ug/ml after 1 hr by MTT assay; format: functional, organism-based
How it was run: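 HIV-1 IIIB stock incubated with compound in 100 µl RPMI-1640/10% FCS for 1 h at 37°C, then diluted 4000-fold. Residual infectivity titrated on MT-4 cells, with CCID50 calculated by the Reed and Muench method.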

[28] = system: Human immunodeficiency virus 1; test: Antiviral activity against HIV1 3B infected in human MT4 cells assessed as inhibition of viral replication by measuring p24 Ag production at 50 ug/ml measured at 31 hrs post infection by ELISA; format: functional, organism-based; how it was run: as §6
[29] = system: Human immunodeficiency virus 1; test: Antiviral activity against HIV1 3B infected in human MT4 cells assessed as inhibition of viral replication by measuring p24 Ag production at 60 ug/ml measured at 31 hrs post infection by ELISA; format: functional, organism-based; how it was run: as §6

| SMILES | selectivity ratio [1] | EC50 [2] [µM] | selectivity ratio [3] | EC50 [4] [µM] | EC50 [5] [µM] | selectivity ratio [6] | inhibition [7] | selectivity ratio [8] | EC50 [9] [µM] | EC50 [10] [µM] | EC50 [11] [µM] | selectivity ratio [12] | CC50 at 120 h [13] [µM] | EC50 [14] [µM] | selectivity ratio [15] | selectivity ratio [16] | EC50 [18] [µM] | EC50 [19] [µM] | inhibition (HuT78) | CC50 at 120 h [20] [µM] | also measured |
| --- | --- | --- | --- | --- | --- | --- | --- | --- | --- | --- | --- | --- | --- | --- | --- | --- | --- | --- | --- | --- | --- |
| CC[C@H](C)[C@H](NC(=O)c1ccccc1[Se][Se]c1ccccc1C(=O)N[C@H](C(=O)O)[C@@H](C)CC)C(=O)O | 12 | 13.8 | 11 | 28 | 73.2 | 13 | Active | 6 | 27.7 | 17.4 | 14.7 | > 2.2 | > 162 | 13.1 | 6 | 6 | 25.8 | 25.9 | Dose-dependent effect | 164 | inhibition [17]: Active; selectivity ratio [21]: 6; Ratio CC50/EC50 [22]: 9 |
| CC[C@H](C)[C@H](NC(=O)c1ccccc1SSc1ccccc1C(=O)N[C@H](C(=O)O)[C@@H](C)CC)C(=O)O | – | – | – | – | – | – | – | – | – | – | – | – | – | – | – | – | – | – | – | – | selectivity ratio [23]: > 13.3; CC50 [24]: > 120 µM; EC50 [25]: 9 µM |
| O=C(O)CNC(=O)c1ccccc1[Se][Se]c1ccccc1C(=O)NCC(=O)O | 37 | 3.15 | 26 | 3.51 | 14.1 | 34 | Active | 33 | 6.43 | 2.21 | 4.51 | 7.8 | 108 | 3.5 | 36 | 18 | 3.3 | 3.44 | Dose-dependent effect | 117 | Activity [26]: Active; Activity [27]: Active; inhibition [28]: Active; selectivity ratio [21]: 34; Ratio CC50/EC50 [22]: 52 |
| Cc1cn([C@H]2C[C@H](N=[N+]=[N-])[C@@H](CO)O2)c(=O)[nH]c1=O [ZIDOVUDINE] | > 748 | 0.01 | – | – | – | > 935 | – | – | – | – | 0.03 | – | – | 0.008 | – | – | – | > 7.48 | Dose-dependent effect | > 7.48 | – |
| O=C(O)CC[C@H](NC(=O)c1ccccc1[Se][Se]c1ccccc1C(=O)N[C@@H](CCC(=O)O)C(=O)O)C(=O)O | 32 | 3.31 | 38 | 3.61 | 15.5 | 34 | Active | 29 | 14.5 | 1.7 | 2.8 | 6.5 | 100 | 3.18 | 20 | 8 | 5.42 | 6.59 | Dose-dependent effect | 107 | Activity [26]: Active; Activity [27]: Active; inhibition [29]: Active; selectivity ratio [21]: 16; Ratio CC50/EC50 [22]: 63 |

From ChEMBL document CHEMBL3745620, “Design and Synthesis of DiselenoBisBenzamides (DISeBAs) as Nucleocapsid Protein 7 (NCp7) Inhibitors with anti-HIV Activity” (J Med Chem, 2015)
